# Assay outcomes deposited in PubChem BioAssay by several laboratories.
# FAK blocker: blocks human focal adhesion kinase activity; inhibition, %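 (tested at 7 µM)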; biochemical FAK kinase activity assay; Q05397; actives 0.84% (n = 97,000)
# Rev-RRE block: disrupts HIV-1 Rev binding to RRE RNA; Rev peptide-RRE RNA binding, FRET; P05866; inhibition, % at 8 µM; actives 0.79% (n = 97,000);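 active = inhibition above the screen-wide mean plus 3 SD, cut at about 35% in these data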
#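 Material: labelled RRE RNA duplex and labelled Rev peptide / Buffer or medium: HEPES pH 7.5 salt buffer with EDTA / Compound dosing: single point, 8 µM final nominal compound concentration / Benchmarks: DMSO low control, neomycin B high control / Timing: 5 min preincubation and 15 min binding, 25 °C / Technique: FRET fluorescence readout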
# Plk1 PBD FP: Plk1 (human) PBD binding inhibition | P53350 | Plk1 PBD phosphopeptide binding, fluorescence polarization | inhibition, %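 (tested at about 20 µM)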 | actives 0.13% (n = 97,000) | AID 693; in the data active = inhibition above about 34%, passing the limit was not always enough
# DAT uptake mod: human DAT dopamine uptake with cocaine, either direction. Q01959. LLC-PK1 hDAT cells, [14C]-dopamine uptake with cocaine IC80; actives deviate in either direction. B-score at 10 µM. actives 1.3% (n = 110,000). AID 449768;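 active = Z score or B-score, a plate-position-corrected score, falls beyond the plate's 99.7% confidence bounds, in either direction; inactive = both scores lie inside the 99.7% bounds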
# Target sequence (Q01959 whole entry, looked up): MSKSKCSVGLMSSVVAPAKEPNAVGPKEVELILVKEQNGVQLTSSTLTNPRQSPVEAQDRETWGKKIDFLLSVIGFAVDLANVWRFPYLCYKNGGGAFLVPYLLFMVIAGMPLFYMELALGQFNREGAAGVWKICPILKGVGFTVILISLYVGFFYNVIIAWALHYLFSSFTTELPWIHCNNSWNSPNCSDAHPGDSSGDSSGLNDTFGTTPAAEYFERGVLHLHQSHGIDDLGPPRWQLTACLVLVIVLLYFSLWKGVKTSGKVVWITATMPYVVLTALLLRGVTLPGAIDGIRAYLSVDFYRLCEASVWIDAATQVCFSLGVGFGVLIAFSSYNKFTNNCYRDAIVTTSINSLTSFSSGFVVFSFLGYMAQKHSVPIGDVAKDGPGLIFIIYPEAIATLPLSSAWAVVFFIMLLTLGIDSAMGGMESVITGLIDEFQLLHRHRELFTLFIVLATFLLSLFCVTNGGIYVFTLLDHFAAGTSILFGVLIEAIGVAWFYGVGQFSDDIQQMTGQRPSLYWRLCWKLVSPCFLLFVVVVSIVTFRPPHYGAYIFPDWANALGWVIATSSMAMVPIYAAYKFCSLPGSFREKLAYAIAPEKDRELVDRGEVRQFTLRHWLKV
# EphB4 antag: EphB4-ephrin-B2 interaction antagonism. P54760. EphB4 LBD / TNYL-RAW-Alexa532 peptide, fluorescence polarization. inhibition, % at 7 µM. actives 0.15% (n = 97,000);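 active = inhibition above the screen-wide mean inhibition plus 3 SD, cut at about 15% in these data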
# PLK1 kinase inh: inhibitors of human PLK1 kinase. inhibition, % at 10 µM. P53350. actives 0.53% (n = 97,000). recombinant PLK1 kinase, TR-FRET peptide phosphorylation. AID 619;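 active = inhibition of 50% or more in the single-concentration screen; inactive = inhibition below 50%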
# PBD redox DR: counter-screen for Plk1 PBD inhibitors: redox cycling H2O2 generation; shares compounds with Plk1 PBD FP; DTT; EC50, µM; 120 tested, under 10 active; AID 876; call rule not given here
# FAK inh conf: confirmation of human focal adhesion kinase (FAK) inhibitors. inhibition, % at 7 µM. FAK kinase biochemical inhibition assay. shares compounds with FAK blocker. AID 794. actives 28% (n = 750)
# Numbers stand for hits; - = inactive; . = no result shown; [ ] = another dose, or the depositor's remark. Shown are actives, neighbours in structure and some others; about 3.2% of the full set was active somewhere. Rule as the data show it, unless noted: active = inhibition above about 19%; inactive = the rest.
SMILES,FAK blocker,Rev-RRE block,Plk1 PBD FP,DAT uptake mod,EphB4 antag,PLK1 kinase inh,FAK inh conf,others
COC(=O)CN1C(=O)S/C(=C/c2cc(C)n(C)c2C)C1=O,-,-,-,-,-,-,.,
CC1(C)CCCN(C(=O)c2coc(=O)c(Br)c2)C1,46,-,-,-,-,-,68,
C=CCOC(=O)C(C#N)c1nc2ccccc2nc1N1CCN(Cc2ccc3c(c2)OCO3)CC1 (stereo unspecified),.,.,.,-,.,.,.,
O=C1C(=O)c2c(C(=O)c3ccccc3)coc2-c2ccccc21,32,-,-,-,-,-,20,
Cc1c(C)n(CC(O)CN2C(=O)c3ccccc3S2(=O)=O)c2ccccc12 (stereo unspecified),-,-,-,-,-,-,.,
COCCOC(=O)C1=C(C)NC2=C(C(=O)CC(c3cccs3)C2)C1c1ccsc1 (stereo unspecified),23,-,-,-,-,-,19,
CCOC(=O)c1ccc(NC(=O)CSc2nc(NC(=O)c3ccccc3)c3c(C)c(C)oc3n2)cc1,27,-,-,-,-,-,-,
O=C(NCCc1c[nH]c2ccccc12)C1CCN(c2nnc(N3CCCC3=O)s2)CC1,36,-,-,-,-,-,31,
CCc1nnc(NC(=O)Cn2nnc(-c3ccccc3F)n2)s1,.,.,.,-,.,.,.,
N#CC1=C(N)OC2=C(C(=O)CCC2)C1c1ccccc1 (stereo unspecified),-,-,-,-,-,-,.,
CCOC(=O)c1cn(Cc2ccccc2)c(C(=O)OC(C)(C)C)c1O,.,.,.,-,.,.,.,
CC1(C)CC(=O)C=C(c2ccc3[nH]ccc3c2)C1,.,.,.,-,.,.,.,
O=C(CCc1ccccc1)Nc1nnc(-c2ccc3c(c2)CCCC3)o1,-,-,-,-,-,-,.,
COc1ccc(S(=O)(=O)Nc2cc(Sc3ncn[nH]3)c(O)c3ccccc23)cc1,45,-,-,.,-,-,-,
O=C(Nc1ccccc1Cl)ON=C1c2ccccc2-c2ccccc21,35,-,-,-,-,-,-,
Nc1c(Cl)cc(-c2csc(N3CCCC3c3nc4cc(Cl)c(N5CCCCC5)cc4n3CCCO)n2)cc1Cl (stereo unspecified),.,.,.,-,.,.,.,
Nc1ccc(N2CCCCCC2)cc1,28,-,-,-,-,-,-,
CCC(C)n1cnc2c(c1=O)c1nc3ccccc3nc1n2-c1ccc2c(c1)OCCO2 (stereo unspecified),21,-,-,.,-,-,-,
O=C(NC1(O)C(=O)c2ccccc2C1=O)c1ccccc1,22,-,82,-,-,-,-,PBD redox DR=-
CC(C)c1cc(C(N)=O)c(NC(=O)C2CCC2)s1,24,-,-,-,-,-,-,
COc1cc(OC)c2c(c1)C(=O)c1cc(OC)cc(OC)c1C2=O,-,-,-,-,-,-,.,
Cc1ccc(NC(=O)CN2C(=O)S/C(=C\c3cccn3-c3cccc(C(=O)O)c3)C2=O)c(C)c1,65,-,-,-,-,-,-,
COC(=O)Cc1ccc2c3ccccc3n(C)c2c1,41,-,-,-,-,-,32,
COc1ccc(CCNC(=O)c2ccc3nc(-c4ccco4)c(-c4ccco4)nc3c2)cc1OC,54,-,-,-,-,-,-,
CCCCC(=O)OCCNC(=O)c1cc2ccccc2oc1=O,-,-,-,-,-,-,.,
SMILES,FAK blocker,Rev-RRE block,Plk1 PBD FP,DAT uptake mod,EphB4 antag,PLK1 kinase inh,FAK inh conf,others
COc1ccc(-c2ccc3c(N)c(C(=O)c4ccc(OC)c(OC)c4)sc3n2)cc1,35,85[fluorescence artefact?],-,-,-,-,25,
Cc1ccc(-c2nn3c(C)nnc3c3ccccc23)cc1S(=O)(=O)N1CCN(CCO)CC1,-,-,-,-,-,-,.,
COCCNC(=O)c1ccc2c(=O)n(Cc3ccco3)c(SCC(=O)NC3CCCCC3)nc2c1,33,-,-,-,-,-,-,
CCOC(=O)c1[nH]c(COC(=O)CCOc2ccccc2OC)c(C(=O)OCC)c1C,-,-,-,-,-,-,.,
Cn1cccc1Cc1nnc(SCC(=O)Nc2ccc(F)cc2)n1-c1ccc(F)cc1,-,-,-,-,-,-,.,
Cc1cc(OCC(=O)Nc2ccc(N3CCN(C(=O)c4ccco4)CC3)cc2)cc(C)c1Cl,69,-,-,-,-,-,22,
Cc1cc(NC(=O)CSc2nnc(-c3c[nH]c4ccccc34)n2-c2ccc(Cl)cc2)no1,-,-,-,-,-,-,.,
Cc1cc(NS(=O)(=O)c2ccc(NC(=O)Cc3cccs3)cc2)no1,-,-,-,-,-,-,.,
CCOC(=O)Nc1cc(C)ccc1OC,-,-,-,-,-,-,.,
CN(Cc1ccccc1)c1ncnc2ccc(Br)cc12,39,-,-,-,-,-,-,
